Measurements from ChEMBL document CHEMBL1130262, “Peptidomimetic inhibitors of the human cytomegalovirus protease” (J Med Chem, 1997).

Columns and labels:
Chymotrypsinogen A = Chymotrypsinogen A (Bos taurus, UniProt P00766); test: Activity against serine protease bovine pancreatic Alpha-Chymotrypsinogen (BPC)
How it was run: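 Colorimetric assay with bovine pancreatic α-chymotrypsin ([…], as printed) and 100 μM Succ-AAPF-pNA. Inhibitor at 300–0.06 μM, preincubated with enzyme 1 h at 30 °C. Substrate then added and hydrolysis run to ~30% conversion, read as pNA absorbance.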

Neutrophil elastase = biological target: T1, Neutrophil elastase (Homo sapiens, UniProt P08246); test: Binding affinity for human leukocyte elastase(HLE) serine protease
T1 sequence (P08246 whole entry): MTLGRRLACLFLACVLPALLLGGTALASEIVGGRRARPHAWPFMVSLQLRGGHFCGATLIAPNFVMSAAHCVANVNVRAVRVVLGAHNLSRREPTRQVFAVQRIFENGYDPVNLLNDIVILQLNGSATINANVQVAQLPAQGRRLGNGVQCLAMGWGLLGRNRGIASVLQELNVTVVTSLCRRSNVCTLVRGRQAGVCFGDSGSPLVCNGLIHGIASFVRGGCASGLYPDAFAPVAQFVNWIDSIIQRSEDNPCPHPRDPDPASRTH
How it was run: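 Human leukocyte elastase at 8 nM with 133 μM Succ-AAV-pNA. Inhibitor at 300–0.06 μM, preincubated with enzyme 1 h at 30 °C. Substrate hydrolysis run to ~30% conversion and read by absorbance.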

Cathepsin B = Cathepsin B (Homo sapiens, UniProt P07858); test: Activity against serine protease human liver Cathepsin B (cat-B )
How it was run: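 Human liver cathepsin B, 5 nM, with the stock enzyme activated in 20 mM TCEP before use. Inhibitor at 300–0.06 μM, preincubated 1 h at 30 °C. Then 30 μM Z-FR-pNA added, hydrolysis to ~30% conversion, pNA absorbance read.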

Compound	IC50 (Chymotrypsinogen A) [µM]	IC50 (Neutrophil elastase) [µM]	IC50 (Cathepsin B) [µM]
CN(C)C(=O)C[C@H](NC(=O)[C@@H](NC(=O)CC(C)(C)C)C(C)(C)C)C(=O)N[C@H]1CN(OCc2ccccc2)C1=O	> 75	> 300	> 300
CC(NC(=O)[C@H](CC(=O)N(C)C)NC(=O)[C@@H](NC(=O)CC(C)(C)C)C(C)(C)C)C(=O)c1nc2ccccc2o1 (stereo partly specified)	> 300	183	> 300
CC(NC(=O)[C@H](CC(=O)N(C)C)NC(=O)[C@@H](NC(=O)CC(C)(C)C)C(C)(C)C)C(=O)c1nc2ncccc2o1 (stereo partly specified)	> 300	> 300	59
Cc1cccc2oc(C(=O)C(C)NC(=O)[C@H](CC(=O)N(C)C)NC(=O)[C@@H](NC(=O)CC(C)(C)C)C(C)(C)C)nc12 (stereo partly specified)	> 300	> 300	> 300
CC(NC(=O)[C@H](CC(=O)N(C)C)NC(=O)[C@@H](NC(=O)CC(C)(C)C)C(C)(C)C)C(=O)c1nc2ccccc2s1 (stereo partly specified)	> 300	> 300	19
Cc1ccc2oc(C(=O)C(C)NC(=O)[C@H](CC(=O)N(C)C)NC(=O)[C@@H](NC(=O)CC(C)(C)C)C(C)(C)C)nc2c1 (stereo partly specified)	> 300	> 300	> 300
Cc1cccc2nc(C(=O)C(C)NC(=O)[C@H](CC(=O)N(C)C)NC(=O)[C@@H](NC(=O)CC(C)(C)C)C(C)(C)C)oc12 (stereo partly specified)	> 300	> 300	> 300
CC(NC(=O)[C@H](CC(=O)N(C)C)NC(=O)[C@@H](NC(=O)CC(C)(C)C)C(C)(C)C)C(=O)C(F)(F)C(F)(F)F (stereo partly specified)	14	> 300	> 300
C[C@H](NC(=O)[C@H](CC(=O)N(C)C)NC(=O)[C@@H](NC(=O)CC(C)(C)C)C(C)(C)C)C(=O)C(F)(F)F	> 300	> 300	> 300
C[C@H](NC(=O)[C@H](CC(=O)N(C)C)NC(=O)[C@@H](NC(=O)CC(C)(C)C)C(C)(C)C)C(=O)C(F)(F)C(=O)NCc1ccccc1	> 300	> 300	> 300
CC(NC(=O)[C@H](CC(=O)N(C)C)NC(=O)[C@@H](NC(=O)CC(C)(C)C)C(C)(C)C)C(=O)C(=O)NCc1ccccc1 (stereo partly specified)	> 300	> 300	> 300
Cc1ccc2nc(C(=O)C(C)NC(=O)[C@H](CC(=O)N(C)C)NC(=O)[C@@H](NC(=O)CC(C)(C)C)C(C)(C)C)oc2c1 (stereo partly specified)	> 300	> 300	225
